This passage reports logP and Relative potency results from ChEMBL document CHEMBL1125614, “Synthesis of 2-exo- and 2-endo-mecamylamine analogues. Structure-activity relationships for nicotinic antagonism in the central nervous system” (J Med Chem, 1991).

Data set [1] can be described thus: Partition coefficient (logP). In kind it is physicochemical. To be noted: octanol/water. The essentials:
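Octanol-water partition coefficient, calculated (not measured) from structure by the Rekker fragment procedure.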

Data set [2] concerns Mus musculus. The data set is described as follows: In vivo nicotinic antagonism relative to (+/-)-exo-mecamylamine measured in mice. In kind it is functional. An outline of the steps:
(§1)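 Mice; antagonist or saline sc 10 min before saline or nicotine ditartrate at its ED84 dose. Spontaneous activity counted in photocell cages, % depression vs saline. Tail-flick latency to heat measured 5 min after nicotine, 10-s cutoff, as % MPE. % antagonism per assay; AD50 with 95% confidence limits by Litchfield-Wilcoxon. Potency ratio = compound AD50 / racemic mecamylamine AD50; relative potency averages both assays.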

The test system of data set [3] is Mus musculus. The data set is described as follows: In vivo nicotinic antagonism relative to (+/-)-exo-mecamylamine measured in mice; stimulant. In kind it is functional, organism-based. An outline of the steps:
as §1

The term logP denotes a log measure of how a compound divides between an organic and an aqueous phase. Turning to `CN(C)C1CC2CCC1(C)C2(C)C` (racemic), the logP in data set [1] (read-out: logP) worked out at 3.96. Also, the Relative potency in data set [2] amounted to 10.5. For `CNC1C2CCC(C2)C1(C)C` (racemic), in that order: 3.01 and 1.2. For `CNC1C2CCC(C2)C1C` (racemic), in that order: 2.49 and 18.1.

For `CNC1CC2CCC1(C)C2(C)C` (racemic), the log partition coefficient (logP) in data set [1] (read-out: logP) is 3.53. In data set [2], this molecule yielded a Relative potency of 8.6.

For the molecule `CNC1CC2CCC1C2` (racemic), the lipophilicity (logP) in data set [1] (read-out: logP) is 1.97. Besides, in data set [2], the Relative potency is recorded as above 40. For `CN(C)C1(C)C2CCC(C2)C1(C)C` (racemic) [DIMECAMINE], in that order: 3.96 and 1.5. Turning to `CCNC1C2CCC(C2)C1c1ccccc1` (racemic) [FENCAMFAMIN], the Relative potency entry in data set [3] is reported as “Stimulant”. Further, the logP in data set [1] (read-out: logP) was found to be 4.15. As to `CNC1(C)C2CCC(C2)C1(C)C` (racemic) [MECAMYLAMINE], the logP in data set [1] stood at 3.53. For the same molecule, the Relative potency in data set [2] worked out at 1. Regarding `CN[C@@H]1C2(C)CCC(C2)C1(C)C` (single isomer, unassigned; (+)), the Relative potency in data set [2] amounted to 1.2.

In data set [2], `CN[C@H]1C2(C)CCC(C2)C1(C)C` (single isomer, unassigned; (+)) showed a Relative potency of 1.9. On the same count and under the same terms, then `CNC1(C)C2CCC(C2)C1(C)C` (single isomer, unassigned; (+)) [MECAMYLAMINE], with 3. Regarding `CN[C@@H]1C2(C)CCC(C2)C1(C)C` (single isomer, unassigned; (-)), in data set [1] (read-out: logP), the logP was 3.53. This molecule had a Relative potency in data set [2] of 1.7.

Regarding `CN[C@H]1C2(C)CCC(C2)C1(C)C` (single isomer, unassigned; (-)), the logP in data set [1] (read-out: logP) amounted to 3.53. The Relative potency in data set [2] is listed as 6.2. In turn, `CNC1(C)C2CCC(C2)C1(C)C` (single isomer, unassigned; (-)) [MECAMYLAMINE] gave a Relative potency in data set [2] of 1.4.
